Shown are actives, neighbours in structure and some others; about 3.8% of the full set was active somewhere.
HSF-1 act: increases HSF-1 driven luciferase reporter signal. NIH3T3-HGL HSF-1 luciferase reporter, MG132, 8 h; 100% = twice DMSO control signal. activation, % at 9 µM. 300,000 tested, 1.7% active. AID 504408;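 active means mean replicate activation of at least 50% with a set share of replicates each reaching 50%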;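 further: 0% = median of the neutral control wells and 100% = twice that signal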
HCV NS3 hel inh: blocks Hepatitis C virus NS3 helicase unwinding | inhibition, % at 10.9 µM | AID 1800 | 290,000 tested, 0.56% active | NS3 helicase DNA unwinding, Cy5 molecular beacon fluorescence;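 active means inhibition above the mean of all tested compounds plus 3 SD, set per campaign, cut at about 35% in these data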;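 further: 0% = DMSO wells and 100% = thioflavine S control wells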
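Assay system: hepatitis C virus NS3 helicase domain fragment enzyme. Also added: annealed dual-labelled DNA beacon duplex, ATP-started. Timing: 1 h reaction at 25 °C, ATP-initiated. Technique: Cy5 fluorescence at 0 and 60 min, beacon hairpin quenching. Evaluation: % inhibition of unwinding. Replication: one well per compound.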
HSF1 inhib: HSF1 inhibition; NIH3T3-HGL HSE-luciferase, MG132-induced, luminescence 8 h; active compounds read low; activity change, negative = inhibition, % at 7.5 µM (by protocol); 300,000 tested, 0.77% active; AID 2098;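 active means more than half of replicate wells show activity change below -50%, luminescence cut by over half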;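 further: luciferase reports HSF-1 transcriptional activity via heat shock element; 0% = median of DMSO wells and -100% = zero luminescence signal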
HSP90 refold inh: HSP90 refolding inhibition in rabbit reticulocyte lysate | 290,000 tested, 0.91% active | luciferase refolding luminescence, 3 h | inhibition, % at 5.6 µM | AID 1789;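 active means inhibition above the screen-wide mean plus 3 SD, computed separately per campaign, cut at about 16% in these data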;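 further: 0% = DMSO wells and 100% = 60 µM geldanamycin wells; inhibitors lower the luminescence because luciferase stays unfolded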
Hep lipid drop: modulators of hepatic lipid droplet formation; AID 1656; AML12 mouse hepatocytes, oleate lipid droplets, BODIPY imaging; inhibition, % at 6.5 µM; 240,000 tested, 0.4% active;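 active means lipid droplet intensity inhibited by at least 50%, with more than 500 cells counted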
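Assay system: AML12 mouse liver cells | Compound dosing: One dose, 6.5 µM compound | Read-out basis: Droplet intensity reduction, % inhibition | Measured by: Fluorescence imaging, 20x objective, two fields per well | Schedule: Overnight treatment with compound plus oleate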
Numbers without * were called inactive; ? = inconclusive; nt = no result given.

SMILES	HSF-1 act	HCV NS3 hel inh	HSF1 inhib	HSP90 refold inh	Hep lipid drop
CC(=O)C(C(c1ccccc1)c1c[nH]c2ccccc12)[N+](=O)[O-] (stereo not drawn)	14	-17	0	0	nt
COc1cc(C2NC(=O)NC(C)=C2C(=O)OCC2CCCO2)ccc1O (stereo not drawn)	-90	4	-87*	2	8
COc1ccc(N(CC(=O)NCCc2ccc(OC)c(OC)c2)S(=O)(=O)c2c(C)noc2C)cc1	-18	-5	-1	-6	-45
O=C(NCCC1=CCCCC1)Nc1ccc2nsnc2c1	29	-2	36	4	-12
O=C(Oc1c(-c2ccccc2Cl)oc2ccccc2c1=O)c1ccc(Cl)cc1	-65	-8	-54*	-4	4
Cc1ccnc(NCc2c(O)ccc3ccccc23)c1	3	-10	4	-1	-24
CN(N)C(=S)Nc1ccc(Cl)cc1	-6	3	-5	0	16
Oc1ccc(-c2c(C3=CCCCC3)sc3ccccc23)cc1	-5	10	7	-3	nt
CCOc1ccc(CNC(=S)N/N=C\c2ccc([N+](=O)[O-])cc2)cc1	9	-7	7	5	2
COc1ccccc1Nc1nc(-c2sc(NC(=O)c3ccco3)nc2C)cs1	3	7	-2	12	nt
COc1ccc(NC(=O)N2CCC(C(=O)c3ccc(F)cc3)CC2)cc1	-19	4	-21	-1	nt
O=C(c1cc(Cl)ccc1Cl)N1CCOCC1	-78	-8	-72*	5	nt
CC(C)(C)c1ccc(/C=N/NC(=S)NC2CCCCC2)cc1	56*	-4	24	-4	-3
COc1ccc(C2c3c(ncn(CCCO)c3=N)Oc3ccc4ccccc4c32)cc1 (stereo not drawn)	58*	-33	16	0	14
CCOC(=O)Cc1csc(NC(=O)c2cccs2)n1	28	-4	20	-1	nt
O=C(NCc1cccs1)c1ccccc1[N+](=O)[O-]	-76	1	-70*	-3	8
COc1ccc(CNc2nc3ccccc3n2CCN2CCCCC2)c(OC)c1	74*	-27	31	2	nt
CN1CCN(C(=O)c2ccc(Cn3cc(Cl)cn3)o2)CC1	64*	-9	15	7	-2
C[C@@H]1C[C@H]2[C@@H]3C[C@H](F)C4=CC(=O)C(Cl)=C[C@]4(C)[C@@]3(F)[C@@H](O)C[C@]2(C)[C@@]1(O)C(=O)CO	-53	-8	-50*	2	6
O=C(CSc1nccn1Cc1ccco1)Nc1cccc(F)c1	-79	-1	-74*	-1	0
COc1ccc(CC(=O)Nc2nc(-c3ccc(OC)c(OC)c3)cs2)cc1OC	6	-26	5	-4	45
CC(=O)NCCC(=O)N(Cc1ccccc1)c1nc2c(C)cccc2s1	14	3	8	5	6
Cc1ccc(CCNC(=O)C2CCN(S(=O)(=O)c3ccc4c(c3)NC(=O)CO4)CC2)cc1	68*	5	35	0	0
O=C(Nc1ccccc1)Nc1cccc(Cl)c1	nt	-2	nt	3	-11
Cc1ccc(NC(=O)c2oc3ccccc3c2C)nc1	56*	4	35	1	-4
SMILES	HSF-1 act	HCV NS3 hel inh	HSF1 inhib	HSP90 refold inh	Hep lipid drop
CC(=O)C1C(=O)c2c(cccc2[N+](=O)[O-])C1=Nc1ccc(S(N)(=O)=O)cc1 (stereo not drawn)	-92	16	-91*	-2	-1
CC1CC(C)CN(C(=O)c2cc3cc(Br)cc(Br)c3o2)C1 (stereo not drawn)	67*	-12	34	-10	4
S=c1[nH]nc(-c2ccco2)n1/N=C/c1ccc(Cl)cc1Cl	-8	9	-4	1	nt
COc1ccc(N(CC(=O)NC2CCCCCC2)S(=O)(=O)c2ccc(C)cc2)cc1OC	35	-17	13	0	2
COc1ccc(-n2c(C)c(C)c3c(NCCCN(C)C)ncnc32)cc1	-1	-2	-3	0	1
c1ccc(-c2ncc(-c3ccn[nH]3)s2)cc1	53*	3	30	1	4
O=C(Cc1ccc([N+](=O)[O-])cc1)N1N=C(C2CC2)CC1(O)C(F)(F)F (stereo not drawn)	68*	7	12	2	-27
O=C(O)/C=C/C(=O)c1ccc2c(c1)CCc1ccccc1-2	175*	nt	146	nt	nt
CCOc1cc(N2CCOCC2)c(OCC)cc1NC(=O)COC(=O)c1cc2ccccc2cc1O	9	4	8	2	-1
Cc1cc(NCc2ccccn2)n2ncc(-c3ccc(Cl)cc3)c2n1	53*	2	28	2	nt
CCOCCn1c(SC(C)C(C)=O)nc2c1c(=O)[nH]c(=O)n2C (stereo not drawn)	12	-11	8	-3	1
CC1=NN(c2ccccc2)C(=O)/C1=C\c1ccc(Oc2ccc([N+](=O)[O-])cc2[N+](=O)[O-])cc1	26	12	24	16*	6
COc1ccc(S(=O)(=O)N(CC(=O)NN=C2CCN(C)CC2)c2cc(Cl)ccc2OC)cc1OC	4	-13	-4	3	10
COc1ccc(NCc2nnc(SCC(=O)Nc3cc(C(F)(F)F)ccc3Cl)o2)cc1	-67	12	-60*	4	10
CN(C1=C(NC(=O)c2ccccc2)C(=O)c2ccccc2C1=O)C1CCS(=O)(=O)C1 (stereo not drawn)	66*	-19	26	-2	-6
COc1ccc(OC2C(=O)N(Cc3ccc4c(c3)OCO4)C2c2sccc2C)cc1 (stereo not drawn)	-80	-13	-75*	-1	nt
CCCn1cc(CN2CCCC(C(=O)c3ccc4c(c3)OCO4)C2)c(C)n1 (stereo not drawn)	-1	4	-1	-10	0
CC(C)(C)OC(=O)N1Cc2ccccc2C[C@H]1C(=O)NCC(=O)NC1CCCC1	-1	6	-1	-2	15
O=C(Cn1nc(-c2ccccc2)ccc1=O)N1CCCCC1	-82	11	-79*	2	4
Cc1ccc(-c2cc(C(=O)N3CCCCC3)c3ccccc3n2)cc1C	41	-3	20	-2	4
Cc1ccc(NC(=O)CCN2C(=O)C3CCCCC3C2=O)cc1[N+](=O)[O-] (stereo not drawn)	-63	nt	-53*	nt	nt
CCOc1cc(OCC)cc(C(=O)Nc2cccnc2)c1	59*	-1	18	0	nt
COc1ccccc1N1CCN(/N=C/c2ccccc2C(=O)O)CC1	8	7	7	-1	-12
COc1ccc2c(c1)C(C)=CC(C)(C)N2S(=O)(=O)c1ccc(C)cc1	-28	4	-14	0	?
COc1ccc(C)cc1N(C(=O)c1snc(C(N)=O)c1N)C(C(=O)NC1CCCCC1)c1ccc(C)o1 (stereo not drawn)	26	-8	0	5	-8

From PubChem
